This is an account of results in ChEMBL document CHEMBL1145855, “Computer-aided selection of potential antihypertensive compounds with dual mechanism of action” (J Med Chem, 2003).

The target of assay [1] is Neprilysin (Homo sapiens, UniProt P08473). Description: Inhibitory activity against neutral endopeptidase (NEP) from human blood serum. The procedure, abridged: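 Human serum (diluted 1:5) as enzyme source, with the test compound at six to eight concentrations from 10^-2 to 10^-6 M, in 50 mM Tris-HCl pH 7.5. Preincubated 20 min at 37 °C. Suc-Ala-Ala-Phe-MCA added (20 µM final) and incubated 120-180 min at 37 °C. Stopped with 20 mM sodium acetate pH 4.0. Released 4-methylcoumarinyl-7-amine read at Ex 383/Em 455 nm. Percent inhibition taken against the no-inhibitor control; IC50 derived.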

Assay [2] has as its target T1, Angiotensin-converting enzyme (Rattus norvegicus, UniProt P47820).
T1 sequence (P47820 whole entry): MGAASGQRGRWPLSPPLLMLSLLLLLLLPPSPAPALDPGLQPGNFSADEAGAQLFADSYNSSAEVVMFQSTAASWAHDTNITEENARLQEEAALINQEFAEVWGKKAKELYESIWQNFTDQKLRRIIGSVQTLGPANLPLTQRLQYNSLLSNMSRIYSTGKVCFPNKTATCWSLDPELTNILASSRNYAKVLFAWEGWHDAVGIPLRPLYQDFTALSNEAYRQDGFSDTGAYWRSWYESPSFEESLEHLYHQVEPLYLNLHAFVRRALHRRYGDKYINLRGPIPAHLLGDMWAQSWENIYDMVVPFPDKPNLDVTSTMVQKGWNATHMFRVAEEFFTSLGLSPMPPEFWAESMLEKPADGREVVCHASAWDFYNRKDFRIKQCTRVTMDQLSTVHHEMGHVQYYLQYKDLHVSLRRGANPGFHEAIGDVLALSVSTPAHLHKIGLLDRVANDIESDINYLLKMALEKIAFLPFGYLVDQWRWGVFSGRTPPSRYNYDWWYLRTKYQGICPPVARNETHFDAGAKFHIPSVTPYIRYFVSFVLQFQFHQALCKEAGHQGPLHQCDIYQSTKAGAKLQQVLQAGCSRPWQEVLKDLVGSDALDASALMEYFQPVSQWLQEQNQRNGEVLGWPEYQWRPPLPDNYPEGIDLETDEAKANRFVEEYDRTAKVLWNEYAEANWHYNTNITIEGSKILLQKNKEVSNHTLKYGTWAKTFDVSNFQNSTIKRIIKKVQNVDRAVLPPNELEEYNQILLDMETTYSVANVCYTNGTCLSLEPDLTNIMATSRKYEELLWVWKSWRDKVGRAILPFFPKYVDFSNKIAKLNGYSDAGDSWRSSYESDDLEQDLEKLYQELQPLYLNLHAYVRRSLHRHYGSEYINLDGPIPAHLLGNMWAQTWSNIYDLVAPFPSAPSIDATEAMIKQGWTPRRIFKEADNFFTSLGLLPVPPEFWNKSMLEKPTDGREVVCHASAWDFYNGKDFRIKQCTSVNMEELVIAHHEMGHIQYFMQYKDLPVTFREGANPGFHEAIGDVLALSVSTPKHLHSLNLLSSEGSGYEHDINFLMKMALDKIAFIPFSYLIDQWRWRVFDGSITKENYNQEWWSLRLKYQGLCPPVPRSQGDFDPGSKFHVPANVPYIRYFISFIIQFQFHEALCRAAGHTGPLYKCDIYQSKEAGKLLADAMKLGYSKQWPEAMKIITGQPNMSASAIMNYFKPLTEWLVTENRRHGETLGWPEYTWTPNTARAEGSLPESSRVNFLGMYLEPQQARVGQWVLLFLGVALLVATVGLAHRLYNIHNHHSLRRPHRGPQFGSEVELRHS
In words: Inhibitory activity against Angiotensin I converting enzyme (ACE) from rat cortex brain membrane. The procedure, abridged: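 Enzyme source was human serum (diluted 1:5) or rat cortex brain membrane suspension, in 70 mM potassium phosphate pH 8.3 with 300 mM NaCl. Compound (10^-3 to 10^-8 M) preincubated 20 min at 37 °C, then 25 µM Hip-His-Leu added for 120 min; stopped with NaOH.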

Assay [3] addresses Angiotensin-converting enzyme (Homo sapiens, UniProt P12821). In words: Inhibitory activity against Angiotensin I converting enzyme (ACE) from human blood serum.
For assay [4], the target named is T2, Neprilysin (Rattus norvegicus, UniProt P07861).
T2 sequence (P07861 whole entry): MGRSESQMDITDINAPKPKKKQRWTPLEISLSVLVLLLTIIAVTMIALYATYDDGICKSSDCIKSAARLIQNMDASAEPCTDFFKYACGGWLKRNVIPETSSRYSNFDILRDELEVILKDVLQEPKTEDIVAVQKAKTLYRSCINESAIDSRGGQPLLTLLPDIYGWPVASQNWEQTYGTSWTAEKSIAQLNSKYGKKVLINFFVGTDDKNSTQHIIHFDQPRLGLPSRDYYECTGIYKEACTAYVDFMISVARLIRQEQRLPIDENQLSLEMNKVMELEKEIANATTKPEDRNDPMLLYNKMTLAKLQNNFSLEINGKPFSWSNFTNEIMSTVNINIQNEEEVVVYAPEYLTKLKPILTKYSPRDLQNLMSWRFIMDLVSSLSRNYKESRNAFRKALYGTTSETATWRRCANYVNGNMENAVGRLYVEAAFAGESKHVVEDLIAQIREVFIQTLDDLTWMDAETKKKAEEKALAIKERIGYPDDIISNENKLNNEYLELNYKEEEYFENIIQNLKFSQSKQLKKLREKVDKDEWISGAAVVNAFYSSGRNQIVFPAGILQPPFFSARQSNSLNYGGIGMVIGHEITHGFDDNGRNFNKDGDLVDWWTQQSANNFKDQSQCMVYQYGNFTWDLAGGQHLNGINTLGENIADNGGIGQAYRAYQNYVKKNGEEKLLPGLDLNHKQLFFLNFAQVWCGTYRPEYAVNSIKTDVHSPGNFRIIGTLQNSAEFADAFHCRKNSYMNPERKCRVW
In words: Inhibitory activity against neutral endopeptidase (NEP) from rat cortex brain membrane. The method, boiled down:
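Rat cortex brain membrane suspension in 50 mM Tris-HCl pH 7.5, with six to eight inhibitor concentrations (10^-2 to 10^-6 M). Preincubated 20 min at 37 °C, then Suc-Ala-Ala-Phe-MCA (20 µM final) added for 120-180 min at 37 °C; stopped with pH 4.0 acetate. Released 4-methylcoumarinyl-7-amine read at Ex 383/Em 455 nm; % inhibition versus control; IC50.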

The target of assay [5] is Angiotensin-converting enzyme (Bos taurus) (UniProt P12820). In words: Inhibitory activity of compound at 1*10e-4 M against Angiotensin I converting enzyme (ACE) from bovine kidney.
Chain of Angiotensin-converting enzyme (Bos taurus) (P12820 whole entry, looked up): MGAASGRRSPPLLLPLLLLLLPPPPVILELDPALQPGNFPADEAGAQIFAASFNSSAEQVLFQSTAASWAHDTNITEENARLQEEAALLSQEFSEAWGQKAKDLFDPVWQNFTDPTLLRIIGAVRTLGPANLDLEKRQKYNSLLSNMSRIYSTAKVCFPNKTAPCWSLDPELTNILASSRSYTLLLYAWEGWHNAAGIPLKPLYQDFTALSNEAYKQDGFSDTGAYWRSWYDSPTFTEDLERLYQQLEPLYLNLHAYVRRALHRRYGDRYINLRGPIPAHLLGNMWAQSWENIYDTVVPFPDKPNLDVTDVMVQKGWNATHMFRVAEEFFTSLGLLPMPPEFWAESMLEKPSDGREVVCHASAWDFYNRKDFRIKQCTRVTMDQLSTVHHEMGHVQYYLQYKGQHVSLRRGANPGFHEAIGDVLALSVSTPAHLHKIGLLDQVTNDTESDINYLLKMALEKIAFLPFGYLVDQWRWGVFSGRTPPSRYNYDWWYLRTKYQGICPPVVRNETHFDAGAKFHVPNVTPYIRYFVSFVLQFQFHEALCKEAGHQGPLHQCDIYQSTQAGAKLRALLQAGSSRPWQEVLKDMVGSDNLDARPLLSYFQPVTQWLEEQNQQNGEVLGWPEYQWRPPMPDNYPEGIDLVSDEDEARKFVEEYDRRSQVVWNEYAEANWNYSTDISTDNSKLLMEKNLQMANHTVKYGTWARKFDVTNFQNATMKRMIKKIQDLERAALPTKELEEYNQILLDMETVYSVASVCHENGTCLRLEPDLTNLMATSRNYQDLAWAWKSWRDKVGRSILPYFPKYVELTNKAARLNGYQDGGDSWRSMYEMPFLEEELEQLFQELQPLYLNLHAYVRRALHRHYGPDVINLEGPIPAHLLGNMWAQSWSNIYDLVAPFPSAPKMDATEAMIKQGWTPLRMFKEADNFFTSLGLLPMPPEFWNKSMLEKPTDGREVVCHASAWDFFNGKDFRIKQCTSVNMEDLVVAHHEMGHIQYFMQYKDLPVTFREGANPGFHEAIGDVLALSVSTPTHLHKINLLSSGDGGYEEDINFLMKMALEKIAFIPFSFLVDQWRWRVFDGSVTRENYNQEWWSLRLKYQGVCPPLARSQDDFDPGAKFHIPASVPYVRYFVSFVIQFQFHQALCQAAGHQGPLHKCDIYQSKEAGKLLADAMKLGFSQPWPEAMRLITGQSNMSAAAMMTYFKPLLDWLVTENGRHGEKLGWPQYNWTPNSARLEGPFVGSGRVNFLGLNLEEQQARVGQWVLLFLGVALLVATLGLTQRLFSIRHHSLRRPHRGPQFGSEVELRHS

Chain of Angiotensin-converting enzyme (Homo sapiens, UniProt P12821) (P12821 whole entry): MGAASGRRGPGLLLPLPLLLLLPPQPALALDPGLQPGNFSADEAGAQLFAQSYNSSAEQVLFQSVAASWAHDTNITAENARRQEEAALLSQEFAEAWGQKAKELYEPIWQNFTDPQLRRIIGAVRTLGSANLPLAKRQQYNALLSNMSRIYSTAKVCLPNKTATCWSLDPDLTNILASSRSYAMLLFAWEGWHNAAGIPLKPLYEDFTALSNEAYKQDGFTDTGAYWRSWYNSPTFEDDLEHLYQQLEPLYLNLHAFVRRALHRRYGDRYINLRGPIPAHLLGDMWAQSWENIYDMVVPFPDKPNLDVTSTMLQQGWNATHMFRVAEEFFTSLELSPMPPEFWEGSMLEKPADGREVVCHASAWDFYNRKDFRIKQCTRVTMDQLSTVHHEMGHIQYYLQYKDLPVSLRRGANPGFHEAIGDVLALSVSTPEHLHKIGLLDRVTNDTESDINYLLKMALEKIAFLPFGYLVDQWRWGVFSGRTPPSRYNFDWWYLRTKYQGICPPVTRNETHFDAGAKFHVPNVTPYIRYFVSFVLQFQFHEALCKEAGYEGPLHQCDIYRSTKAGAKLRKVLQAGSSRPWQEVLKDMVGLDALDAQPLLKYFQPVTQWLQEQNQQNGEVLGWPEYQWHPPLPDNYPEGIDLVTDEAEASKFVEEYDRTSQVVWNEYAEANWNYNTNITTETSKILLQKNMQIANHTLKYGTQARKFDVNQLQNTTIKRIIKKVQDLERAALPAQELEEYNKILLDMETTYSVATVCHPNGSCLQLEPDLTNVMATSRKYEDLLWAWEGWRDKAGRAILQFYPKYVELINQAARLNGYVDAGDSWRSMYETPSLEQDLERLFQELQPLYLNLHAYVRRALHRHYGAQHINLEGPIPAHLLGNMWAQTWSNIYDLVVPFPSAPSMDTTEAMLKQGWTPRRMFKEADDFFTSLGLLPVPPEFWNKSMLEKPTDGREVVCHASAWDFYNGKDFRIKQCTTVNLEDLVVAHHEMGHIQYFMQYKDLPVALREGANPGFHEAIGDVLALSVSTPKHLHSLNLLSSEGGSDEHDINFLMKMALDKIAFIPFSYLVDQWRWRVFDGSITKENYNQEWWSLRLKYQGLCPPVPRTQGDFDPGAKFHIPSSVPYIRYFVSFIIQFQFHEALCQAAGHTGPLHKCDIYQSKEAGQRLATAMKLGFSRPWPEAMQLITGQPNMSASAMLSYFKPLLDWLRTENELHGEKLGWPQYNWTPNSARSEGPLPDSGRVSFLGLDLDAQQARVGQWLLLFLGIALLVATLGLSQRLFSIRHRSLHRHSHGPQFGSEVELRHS
Chain of Neprilysin (Homo sapiens, UniProt P08473) (P08473 whole entry): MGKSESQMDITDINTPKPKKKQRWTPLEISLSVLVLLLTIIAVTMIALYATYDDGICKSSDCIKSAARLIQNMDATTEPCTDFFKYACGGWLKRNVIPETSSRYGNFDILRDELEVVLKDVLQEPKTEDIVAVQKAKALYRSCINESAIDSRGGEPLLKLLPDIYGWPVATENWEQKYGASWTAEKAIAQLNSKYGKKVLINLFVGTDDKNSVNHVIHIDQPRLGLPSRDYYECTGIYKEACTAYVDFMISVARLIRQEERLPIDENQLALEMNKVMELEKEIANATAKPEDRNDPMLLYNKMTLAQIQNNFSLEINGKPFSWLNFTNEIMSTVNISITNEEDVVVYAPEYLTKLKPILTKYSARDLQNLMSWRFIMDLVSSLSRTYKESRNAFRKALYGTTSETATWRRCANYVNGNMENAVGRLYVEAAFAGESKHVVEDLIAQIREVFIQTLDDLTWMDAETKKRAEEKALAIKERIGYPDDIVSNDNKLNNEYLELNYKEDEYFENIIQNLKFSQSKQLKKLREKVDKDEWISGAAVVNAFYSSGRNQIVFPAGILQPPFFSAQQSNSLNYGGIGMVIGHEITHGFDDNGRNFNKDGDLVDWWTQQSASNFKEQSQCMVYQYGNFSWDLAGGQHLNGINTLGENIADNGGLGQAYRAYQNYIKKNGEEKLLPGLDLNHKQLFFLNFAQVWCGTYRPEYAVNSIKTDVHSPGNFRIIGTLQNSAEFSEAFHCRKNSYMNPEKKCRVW

As to `CC(=O)SCC(C)C(=O)NCc1ccccc1` (configuration not stated), the IC50 (in general, the concentration at which inhibition is half-maximal) in assay [1] worked out at 20 µM; in assay [2], 100 µM; in assay [3], 200 µM; in assay [4] it was 200 µM.
As for `CC(=O)SCC(C)C(=O)Nc1ccccc1` (configuration not stated), the IC50 amounted to 20 µM in assay [1], 1 µM in assay [2], 2 µM in assay [3] and 200 µM in assay [4].
For the compound `CC1CCCC(C(=O)O)N1C(=O)CCS` (configuration not stated), the IC50 was determined as 0.1 µM in assay [2], 0.02 µM in assay [3] and 2000 µM in assay [4].
On to `CC(C)C[C@H](NP(=O)(O)O[C@@H]1O[C@@H](C)[C@H](O)[C@@H](O)[C@H]1O)C(=O)N[C@@H](Cc1c[nH]c2ccccc12)C(=O)O` [PHOSPHORAMIDON], for which the figures for the IC50 in assay [1] and in assay [4] were 0.1 µM and 0.2 µM, respectively.
`O=C(O)CCCNCP(=O)(O)CCc1ccccc1`: the figures for the IC50 in assay [2], in assay [3] and in assay [4] were 100 µM, 100 µM and 2000 µM, respectively. Besides, in assay [5], the inhibition (as a rule, the drop in the measured response relative to a control, in per cent) was 18%.
